Assay results reported in ChEMBL document CHEMBL3112522, “Bicyclic brominated furanones: a new class of quorum sensing modulators that inhibit bacterial biofilm formation” (Bioorg Med Chem, 2014).
Activity calls are given as the source filed them. No cut-off for these calls is given here.

What was measured:
Pseudomonas aeruginosa [1] = test: Toxicity in Pseudomonas aeruginosa PAO1 assessed as planktonic growth inhibition at 400 uM after 24 hrs; assay type: organism-based; details: in vivo
Pseudomonas aeruginosa [2] = test: Antibacterial activity against Pseudomonas aeruginosa PAO1 expressing green fluorescence protein assessed as inhibition of biofilm formation at 400 uM after 24 hrs by confocal laser scanning microscopic analysis; assay type: functional, organism-based
Summary of the method: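 PA01-GFP (pSMC2; grown in LB with 300 µg/mL carbenicillin) formed biofilms on stainless-steel coupons with 400 µM compound, static, 37 °C, 24 h. Coupons rinsed three times in 0.9% saline, then imaged by CLSM.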

Escherichia coli [3] = test: Antibacterial activity against Escherichia coli RP437 expressing red fluorescence protein assessed as inhibition of biofilm formation measured as reduction in surface area at 200 uM after 24 hrs by confocal laser scanning microscopic analysis; assay type: functional, organism-based
Summary of the method: (§1)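 E. coli RP437 (pRSH103, red fluorescent; grown in LB with 10 µg/mL tetracycline) formed biofilms on 316 stainless-steel coupons with 200 µM compound or 0.4% DMSO control, static, 37 °C, 24 h. Coupons rinsed three times in 0.9% NaCl, then imaged by CLSM. COMSTAT gave biomass, mean thickness and surface area from z-stacks at four locations, normalized to the BF-free control. Four replicates.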

Escherichia coli [4] = test: Toxicity in Escherichia coli RP437 assessed as planktonic growth inhibition at 200 uM up to 8 hrs; assay type: organism-based; details: in vivo
Summary of the method: (§2)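 E. coli RP437 in LB at 37 °C, started at OD600 0.05 in 96-well plates with 200 µM compound (DMSO stock), shaken at 250 rpm. OD600 read at 0, 2, 4, 6, 8, 10, 12 and 24 h, normalized to the BF-free control. Six replicates.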

Escherichia coli [5] = test: Antibacterial activity against Escherichia coli RP437 expressing red fluorescence protein assessed as inhibition of biofilm formation measured as reduction in mean thickness of biofilm at 200 uM after 24 hrs by confocal laser scanning microscopic analysis; assay type: functional, organism-based; summary of the method: as §1
Escherichia coli [6] = test: Antibacterial activity against Escherichia coli RP437 expressing red fluorescence protein assessed as inhibition of biofilm formation at 200 uM after 24 hrs by confocal laser scanning microscopic analysis; assay type: functional, organism-based; summary of the method: as §1
[7] = Cytotoxicity against human SK-N-SH cells assessed as cell survival at 400 uM incubated for 1 hr followed by compound washout measured after 48 hrs by CCK-8 assay relative to control; assay type: cell-based; details: read-out: Survival
Summary of the method: (§3)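 SK-N-SH cells were grown in EMEM with 10% FBS, penicillin/streptomycin and 2.0 mM L-glutamine at 37 °C, 5% CO2. Wells were seeded at 5×10^4 cells/mL and left 24 h to adhere. Cells were exposed for 1 h in fresh medium, with DMSO-matched controls, then washed twice. After 0, 24 or 48 h recovery, CCK-8 A450 was read. Survival = (sample−medium)/(control−medium)×100.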

[8] = Cytotoxicity against human SK-N-SH cells assessed as cell survival at 400 uM incubated for 1 hr followed by compound washout measured after 24 hrs by CCK-8 assay relative to control; assay type: cell-based; details: read-out: Survival; summary of the method: as §3
[9] = molecular target: T1, Transcriptional activator protein LasR (Pseudomonas aeruginosa (strain ATCC 15692 / PAO1 / 1C / PRS 101 / LMG12228)) (UniProt P25084); test: Antagonist activity at LasR in Pseudomonas aeruginosa PAO1 expressing LasI assessed as inhibition of GFP production at 50 to 300 uM after 24 hrs by fluorescence assay relative to control
T1 sequence (whole entry): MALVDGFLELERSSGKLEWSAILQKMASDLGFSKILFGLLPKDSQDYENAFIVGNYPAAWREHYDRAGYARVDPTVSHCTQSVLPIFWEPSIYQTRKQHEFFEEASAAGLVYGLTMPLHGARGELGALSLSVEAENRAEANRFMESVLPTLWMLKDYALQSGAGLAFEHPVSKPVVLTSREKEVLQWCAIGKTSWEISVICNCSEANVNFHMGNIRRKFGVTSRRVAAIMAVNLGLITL

Escherichia coli [10] = test: Antibacterial activity against Escherichia coli RP437 expressing red fluorescence protein assessed as inhibition of biofilm formation measured as reduction in biomass at 200 uM after 24 hrs by confocal laser scanning microscopic analysis; assay type: functional, organism-based; summary of the method: as §1
[11] = Cytotoxicity against human SK-N-SH cells assessed as cell survival at 400 uM incubated for 1 hr followed by compound washout measured immediately by CCK-8 assay relative to control; assay type: cell-based; details: read-out: Survival; summary of the method: as §3
[12] = molecular target: T2, HTH-type quorum-sensing regulator RhlR (Pseudomonas aeruginosa (strain ATCC 15692 / PAO1 / 1C / PRS 101 / LMG12228)) (UniProt P54292); test: Agonist activity at RhlR in Pseudomonas aeruginosa PAO1 expressing RhlI assessed as effect on GFP production at 50 to 300 uM after 24 hrs by fluorescence assay relative to control
T2 sequence (whole entry): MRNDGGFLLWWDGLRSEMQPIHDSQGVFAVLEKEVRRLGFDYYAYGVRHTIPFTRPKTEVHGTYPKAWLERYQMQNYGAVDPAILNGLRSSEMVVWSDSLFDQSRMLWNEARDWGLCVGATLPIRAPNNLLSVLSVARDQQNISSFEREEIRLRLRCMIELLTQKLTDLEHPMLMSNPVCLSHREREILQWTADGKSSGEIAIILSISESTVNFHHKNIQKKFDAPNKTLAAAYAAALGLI
Summary of the method: (§4)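 PAO1 (prhlI-LVAgfp) grown in M9 with 300 µg/mL carbenicillin to OD600 0.1, exposed to compound at 50, 150 or 300 µM for 24 h at 37 °C with shaking at 250 rpm. Fluorescence read at ex 500/em 540 nm, M9 background subtracted, divided by OD600 and normalized to the BF-free control. Four replicates.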

SK-N-SH = test: Cytotoxicity against human SK-N-SH cells assessed as cell survival at 100 uM incubated for 1 hr followed by compound washout measured up to 48 hrs by CCK-8 assay; assay type: cell-based
Summary of the method: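 SK-N-SH cells seeded at 5×10^4 cells/mL (100 µL) in EMEM with 10% FBS and allowed to adhere 24 h. Exposed 1 h to 100 µM compound or DMSO control, washed twice, then allowed to recover 0, 24 or 48 h. Live cells measured by CCK-8 at A450. Survival = (sample − medium)/(control − medium) × 100.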

[13] = molecular target: T1, Transcriptional activator protein LasR (Pseudomonas aeruginosa (strain ATCC 15692 / PAO1 / 1C / PRS 101 / LMG12228)); test: Antagonist activity at LasR in Pseudomonas aeruginosa PAO-JP2 expressing LasI assessed as inhibition of GFP production at 50 to 300 uM after 24 hrs by fluorescence assay in presence of 3-oxo-C12-HSL
Summary of the method: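 PAO-JP2 (plasI-LVAgfp) grown in M9 with 300 µg/mL carbenicillin to OD600 0.1, given 1 µM 3-oxo-C12-HSL ± compound at varied concentrations, incubated 24 h at 37 °C with shaking at 250 rpm. GFP read at ex 500/em 540 nm, M9 background subtracted, divided by OD600 and normalized to the BF-free control. Four replicates.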

Pseudomonas aeruginosa [14] = test: Inhibition of quorum sensing system in Pseudomonas aeruginosa PAO-JP2 assessed as reduction of elastase B production at 300 uM after 24 hrs by congo-red staining-based assay relative to control
Summary of the method: (§5)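 PAO-JP2 grown in PTSB at 37 °C, subcultured at OD600 0.05 with 5 µM 3-oxo-C12-HSL and 10 µM C4-HSL ± compound, shaken at 250 rpm for 24 h. Filtered supernatant (100 µL) incubated with Elastin-Congo red (4.5 mg in 900 µL Tris-HCl pH 7.2, 1 mM CaCl2) for 24 h at 37 °C, stopped with EDTA. A490 read minus bacteria-free blank, normalized to control. Four replicates.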

[15] = molecular target: T1, Transcriptional activator protein LasR (Pseudomonas aeruginosa (strain ATCC 15692 / PAO1 / 1C / PRS 101 / LMG12228)); test: Antagonist activity at LasR in Pseudomonas aeruginosa PAO1 expressing LasI assessed as inhibition of GFP production at 300 uM after 24 hrs by fluorescence assay relative to control
Pseudomonas aeruginosa [16] = test: Antibacterial activity against Pseudomonas aeruginosa PAO1 assessed as inhibition of biofilm formation incubated for 24 hrs followed by compound-washout measured after 30 mins by crystal-violet staining-based colorimetric assay; assay type: functional, organism-based
Summary of the method: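 P. aeruginosa subcultured at OD600 0.1 in LB with compound (DMSO stock) in 96-well polystyrene plates, stationary, 37 °C, 24 h. Wells washed and dried 30 min, stained with 0.1% crystal violet for 30 min, washed, dye solubilized in 95% EtOH, A540 read. Values are (sample − medium)/(DMSO control − medium) × 100. Four replicates.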

[17] = molecular target: T1, Transcriptional activator protein LasR (Pseudomonas aeruginosa (strain ATCC 15692 / PAO1 / 1C / PRS 101 / LMG12228)); test: Antagonist activity at LasR in Pseudomonas aeruginosa PAO1 expressing LasI assessed as inhibition of GFP production at 50 to 150 uM after 24 hrs by fluorescence assay
[18] = molecular target: T2, HTH-type quorum-sensing regulator RhlR (Pseudomonas aeruginosa (strain ATCC 15692 / PAO1 / 1C / PRS 101 / LMG12228)); test: Agonist activity at RhlR in Pseudomonas aeruginosa PAO-JP2 expressing RhlI assessed as effect on GFP production at 50 to 300 uM after 24 hrs by fluorescence assay in presence of 3-oxo-C12-HSL and C4-HSL relative to control
Summary of the method: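 PAO-JP2 (prhlI-LVAgfp) grown in M9 with 300 µg/mL carbenicillin to OD600 0.1, dosed with 1 µM 3-oxo-C12-HSL and 10 µM C4-HSL ± compound, shaken at 250 rpm and 37 °C for 24 h. GFP read at ex 500/em 540 nm, M9 background subtracted, divided by OD600 and normalized to the BF-free control. Four replicates.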

Escherichia coli [19] = test: Toxicity in Escherichia coli RP437 assessed as planktonic growth inhibition at 200 uM after 24 hrs; assay type: organism-based; details: in vivo; summary of the method: as §2
Pseudomonas aeruginosa [20] = test: Antibacterial activity against Pseudomonas aeruginosa PAO1 expressing green fluorescence protein assessed as inhibition of biofilm formation measured as reduction in biomass at 400 uM after 24 hrs by confocal laser scanning microscopic analysis relative to control; assay type: functional; details: PAO1, 24 h
Pseudomonas aeruginosa [21] = test: Antibacterial activity against Pseudomonas aeruginosa PAO1 expressing green fluorescence protein assessed as inhibition of biofilm formation measured as reduction in surface area at 400 uM after 24 hrs by confocal laser scanning microscopic analysis relative to control; assay type: functional, organism-based
[22] = molecular target: T2, HTH-type quorum-sensing regulator RhlR (Pseudomonas aeruginosa (strain ATCC 15692 / PAO1 / 1C / PRS 101 / LMG12228)); test: Agonist activity at RhlR in Pseudomonas aeruginosa PAO1 expressing RhlI assessed as stimulation of GFP production at 150 uM after 24 hrs by fluorescence assay relative to control; summary of the method: as §4
[23] = molecular target: T2, HTH-type quorum-sensing regulator RhlR (Pseudomonas aeruginosa (strain ATCC 15692 / PAO1 / 1C / PRS 101 / LMG12228)); test: Agonist activity at RhlR in Pseudomonas aeruginosa PAO1 expressing RhlI assessed as stimulation of GFP production at 300 uM after 24 hrs by fluorescence assay relative to control; summary of the method: as §4
Pseudomonas aeruginosa [24] = test: Antibacterial activity against Pseudomonas aeruginosa PAO1 expressing green fluorescence protein assessed as inhibition of biofilm formation measured as reduction in mean thickness of biofilm at 400 uM after 24 hrs by confocal laser scanning microscopic analysis relative to control; assay type: functional
Pseudomonas aeruginosa [25] = test: Inhibition of quorum sensing system in Pseudomonas aeruginosa PAO-JP2 assessed as reduction of elastase B production after 24 hrs by congo-red staining-based assay; summary of the method: as §5

SMILES	Activity (Pseudomonas aeruginosa [1])	inhibition (Pseudomonas aeruginosa [2])	inhibition (Escherichia coli [3])	inhibition (Escherichia coli [5])	inhibition (Escherichia coli [6])	viability at 1 h, 400 µM [7]	viability at 1 h, 400 µM [8]	inhibition [9]	inhibition (Escherichia coli [10])	viability at 1 h, 400 µM [11]	Activity [12]	Activity (SK-N-SH)	inhibition [13]	inhibition (Pseudomonas aeruginosa [14])	inhibition [15]	IC50 (Pseudomonas aeruginosa [16])	Activity [18]	Activity (Escherichia coli [19])	inhibition at 400 µM (Pseudomonas aeruginosa [20])	inhibition (Pseudomonas aeruginosa [21])	other results
O=C1C=C(Br)/C(=C/Br)O1	Toxic	Active	–	–	–	–	–	–	–	–	–	–	–	–	–	–	–	–	–	–	–
CC1=C(Br)/C(=C\Br)OC1=O	–	–	Active	Active	Active	< 2%	< 2%	46%	Active	29%	inactive	Toxic	Active	–	–	–	–	–	–	–	Activity (Escherichia coli [4]): Toxic
O=C1C=C2CCCCC(Br)=C2O1	Non-toxic	Active	Active	Active	Active	13%	7%	–	Active	44%	inactive	Non-toxic	Active	80%	69%	140 µM	inactive	Non-toxic	50%	Active	inhibition [17]: Active
O=C1C=C2CCC(Br)=C2O1	Non-toxic	Active	Active	Active	Active	6%	21%	Active	Active	76%	–	Non-toxic	Active	80%	–	> 400 µM	Active	Non-toxic	53%	Active	Activity [22]: 82.6%; Activity [23]: 165%; inhibition (Pseudomonas aeruginosa [24]): inactive
O=C1C=C2CCCC(Br)=C2O1	Non-toxic	Active	Active	Active	Active	50%	50%	–	Active	76%	inactive	Non-toxic	Active	80%	78%	146 µM	inactive	Non-toxic	71%	Active	inhibition [17]: Active; inhibition (Pseudomonas aeruginosa [25]): Dose-dependent effect; inhibition at 400 µM (Pseudomonas aeruginosa [24]; PAO1, 24 h): 60%
